Assay results taken from ChEMBL document CHEMBL4480371, “Benzoflavone derivatives as potent antihyperuricemic agents” (Medchemcomm, 2019).
Activity calls are given as the source filed them. No cut-off for these calls is given here.

Tests used:
[1] = Antioxidant activity assessed as DPPH radical scavenging activity shaken for 1 min and incubated under dark condition for 30 mins by spectrophotometric analysis; assay type: functional
Method in brief: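 DPPH at 0.004% w/v and compounds were made in methanol, mixed 1.5 mL to 1 mL, shaken 1 min at 37 °C, then kept 30 min in the dark. Absorbance was read at 517 nm and % scavenging calculated against a DPPH-plus-methanol control. […] Triplicate, mean.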

[2] = target: T1, Xanthine dehydrogenase/oxidase (Bos taurus, UniProt P80457); assay: Inhibition of bovine milk xanthine oxidase using xanthine as substrate preincubated for 5 mins followed by substrate addition by UV-visible spectrophotometry
[3] = tested on: Mus musculus; assay: Anti-hyperuricemic effect in Swiss albino mouse model of potassium oxonate-induced hyperuricemia model assessed as reduction in serum uric acid level treated orally 1 hr post potassium oxonate addition and measured after 30 mins by ERBA method; assay type: functional, organism-based
Method in brief: (§1)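 Male Swiss albino mice, […], 25–30 g, n = 6 per group, fasted 6 h from feed. Xanthine 500 mg/kg was given orally, then potassium oxonate 300 mg/kg ip 30 min later, both in 0.5% CMC. Compounds were dosed orally 1 h after oxonate. Retro-orbital blood was drawn 2 h after PO+Xn, and serum uric acid was read by kit at 505 nm (5 min, 37 °C). Mean ± S.E.M., ANOVA/Tukey.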

[4] = tested on: Mus musculus; assay: Anti-hyperuricemic effect in Swiss albino mouse model of potassium oxonate-induced hyperuricemia model assessed as serum uric acid level at 10 mg/kg, po treated 1 hr post potassium oxonate addition and measured after 30 mins by ERBA method (reference value: 5.9 +/- 0.42 mg/dl); assay type: functional
[5] = target: T1, Xanthine dehydrogenase/oxidase; assay: Competitive mixed type inhibition of bovine milk xanthine oxidase using xanthine as substrate preincubated for 5 mins followed by substrate addition by UV-visible spectrophotomety based Lineweaver-Burk plot analysis; settings: cattle
Method in brief: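 Bovine milk xanthine oxidase was assayed in 50 mM potassium phosphate (pH 7.6) at 25 °C, with uric acid formation followed at 293 nm. Enzyme was preincubated 5 min with inhibitor in 1% v/v DMSO, and the reaction was started with xanthine. Inhibition mode came from Lineweaver–Burk plots.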

[6] = tested on: Mus musculus; assay: Anti-hyperuricemic effect in Swiss albino mouse model of potassium oxonate-induced hyperuricemia model assessed as serum uric acid level at 5 mg/kg, po treated 1 hr post potassium oxonate addition and measured after 30 mins by ERBA method (reference value: 5.9 +/- 0.42 mg/dl); assay type: functional; method in brief: as §1
[7] = tested on: Mus musculus; assay: Anti-hyperuricemic effect in Swiss albino mouse model of potassium oxonate-induced hyperuricemia model assessed as reduction in serum uric acid level at 0.55 mg/kg, po treated 1 hr post potassium oxonate addition and measured after 30 mins by ERBA method; assay type: functional, organism-based; settings: 0.5 mg/kg, in the assay text read “0.5 mg/kg” for “0.55 mg/kg”; method in brief: as §1
[8] = tested on: Mus musculus; assay: Anti-hyperuricemic effect in Swiss albino mouse model of potassium oxonate-induced hyperuricemia model assessed as serum uric acid level at 1 to 10 mg/kg, po treated 1 hr post potassium oxonate addition and measured after 30 mins by ERBA method (reference value: 5.9 +/- 0.42 mg/dl); assay type: functional; method in brief: as §1
[9] = Acute toxicity in potassium oxonate-induced Swiss albino mouse hyperuricemic model assessed as induction of abnormal behavior at 2000 mg/kg, po measured after 24 hrs; settings: in vivo

T1 sequence (P80457 whole entry): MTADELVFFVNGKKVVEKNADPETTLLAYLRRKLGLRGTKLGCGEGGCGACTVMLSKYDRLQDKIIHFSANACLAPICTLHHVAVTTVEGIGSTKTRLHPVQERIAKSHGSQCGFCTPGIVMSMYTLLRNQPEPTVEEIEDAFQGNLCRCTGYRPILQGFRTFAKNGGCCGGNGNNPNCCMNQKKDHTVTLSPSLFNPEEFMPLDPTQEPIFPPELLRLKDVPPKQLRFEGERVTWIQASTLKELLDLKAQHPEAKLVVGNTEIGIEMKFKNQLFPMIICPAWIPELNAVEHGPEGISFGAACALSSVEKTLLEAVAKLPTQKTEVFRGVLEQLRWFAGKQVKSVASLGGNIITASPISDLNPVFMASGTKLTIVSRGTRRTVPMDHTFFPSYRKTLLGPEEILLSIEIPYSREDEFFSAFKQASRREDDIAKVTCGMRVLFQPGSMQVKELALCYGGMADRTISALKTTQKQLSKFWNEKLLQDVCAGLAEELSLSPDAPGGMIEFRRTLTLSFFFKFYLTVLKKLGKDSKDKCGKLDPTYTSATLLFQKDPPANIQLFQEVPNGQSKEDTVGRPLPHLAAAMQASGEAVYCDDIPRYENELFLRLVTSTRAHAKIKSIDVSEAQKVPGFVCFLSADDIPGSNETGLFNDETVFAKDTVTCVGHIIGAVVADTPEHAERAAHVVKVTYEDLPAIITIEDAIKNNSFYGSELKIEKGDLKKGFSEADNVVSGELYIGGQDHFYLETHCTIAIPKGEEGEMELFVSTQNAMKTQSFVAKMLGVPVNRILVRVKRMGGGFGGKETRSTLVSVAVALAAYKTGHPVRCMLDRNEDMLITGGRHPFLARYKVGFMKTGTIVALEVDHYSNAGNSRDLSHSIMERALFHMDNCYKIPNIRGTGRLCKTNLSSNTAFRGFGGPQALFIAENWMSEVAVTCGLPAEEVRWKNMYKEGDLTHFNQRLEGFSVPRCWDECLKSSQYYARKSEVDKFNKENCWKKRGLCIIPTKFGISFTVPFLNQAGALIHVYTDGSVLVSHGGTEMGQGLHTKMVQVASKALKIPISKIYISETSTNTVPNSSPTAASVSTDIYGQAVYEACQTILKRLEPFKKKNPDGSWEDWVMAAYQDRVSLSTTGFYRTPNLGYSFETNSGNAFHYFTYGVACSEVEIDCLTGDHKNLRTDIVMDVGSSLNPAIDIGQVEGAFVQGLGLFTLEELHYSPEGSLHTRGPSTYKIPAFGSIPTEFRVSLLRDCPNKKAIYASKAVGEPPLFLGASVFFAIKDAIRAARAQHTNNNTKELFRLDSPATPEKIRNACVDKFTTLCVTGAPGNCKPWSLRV

| Compound | IC50 [1] [µM] | IC50 [2] [µM] | also measured |
| --- | --- | --- | --- |
| O=c1cc(-c2cc([N+](=O)[O-])cc([N+](=O)[O-])c2)oc2ccc3ccccc3c12 | > 20 | > 20 |  |
| O=c1cc(-c2cccc(Cl)c2Cl)oc2ccc3ccccc3c12 | > 20 | 18.6 |  |
| O=c1cc(-c2cccc([N+](=O)[O-])c2)oc2c1ccc1ccccc12 | 8.24 | > 20 |  |
| O=c1cc(-c2ccc([N+](=O)[O-])cc2)oc2c1ccc1ccccc12 | 0.62 | 1.95 | Activity [3]: Dose-dependent effect; Activity [4]: inactive |
| O=c1cc(-c2ccc([N+](=O)[O-])cc2)oc2ccc3ccccc3c12 | > 20 | 5.21 | Activity [3]: Dose-dependent effect; Activity [4]: Active; inhibition (INH) [5]: Active |
| O=c1cc(-c2cccc(Cl)c2)oc2c1ccc1ccccc12 | 7.75 | > 20 |  |
| O=c1cc(-c2ccccc2)oc2ccc3ccccc3c12 [BETA-NAPHTHOFLAVONE] | > 20 | > 20 |  |
| O=c1cc(-c2cccc(F)c2)oc2c1ccc1ccccc12 | 10.1 | > 20 |  |
| Cc1nc(-c2ccc(OCC(C)C)c(C#N)c2)sc1C(=O)O [FEBUXOSTAT] |  |  | Activity [6]: 1.5 mg/dL |
| O=c1cc(-c2cc(F)cc(F)c2)oc2ccc3ccccc3c12 | > 20 | 7.67 | inhibition [7]: inactive; Activity [3]: Dose-dependent effect; Activity [6]: Active; Activity [8]: 1.8 to 2.8 mg/dL; Activity [9]: Non-Toxic |
| Cc1ccc(-c2cc(=O)c3ccc4ccccc4c3o2)cc1 | 6.5 | > 20 |  |
| O=c1cc(-c2ccccc2F)oc2ccc3ccccc3c12 | > 20 | 14.7 |  |
| COc1ccc(-c2cc(=O)c3ccc4ccccc4c3o2)cc1 | 4.27 | 18.9 |  |
| O=c1cc(-c2cccc(Cl)c2Cl)oc2c1ccc1ccccc12 | 10.9 | > 20 |  |
| Oc1ncnc2[nH]ncc12 [ALLOPURINOL] |  |  | Activity [4]: 1.8 mg/dL |
| O=c1cc(-c2cc(F)cc(F)c2)oc2c1ccc1ccccc12 | 3.14 | 6.95 | inhibition [7]: inactive; Activity [3]: Dose-dependent effect; Activity [8]: 1.8 to 2.8 mg/dL |
| O=c1cc(-c2cc([N+](=O)[O-])cc([N+](=O)[O-])c2)oc2c1ccc1ccccc12 | 5.55 | > 20 |  |
| O=c1cc(-c2ccc(F)cc2)oc2c1ccc1ccccc12 | 0.83 | 0.62 | Activity [3]: Dose-dependent effect; Activity [4]: inactive |
| O=c1cc(-c2ccccc2F)oc2c1ccc1ccccc12 | 4.73 | 4.94 | inhibition [7]: inactive; Activity [3]: Dose-dependent effect; Activity [8]: 1.8 to 2.8 mg/dL; Activity [9]: Non-Toxic |
| O=c1cc(-c2ccc(F)cc2)oc2ccc3ccccc3c12 | > 20 | 12.4 |  |
| O=c1cc(-c2ccccc2)oc2c1ccc1ccccc12 [ALPHA-NAPHTHOFLAVONE] | 15.6 | > 20 |  |

More lines, main results first:

| IC50 [1] [µM] | IC50 [2] [µM] | Compound | also measured |
| --- | --- | --- | --- |
| 9.9 | 16.8 | O=c1cc(-c2ccccc2Br)oc2c1ccc1ccccc12 |  |
| 5.98 | > 20 | O=c1cc(-c2cccc(Br)c2)oc2c1ccc1ccccc12 |  |
| > 20 | > 20 | O=c1cc(-c2cccc([N+](=O)[O-])c2)oc2ccc3ccccc3c12 |  |
| > 20 | > 20 | O=c1cc(-c2cccc(Cl)c2)oc2ccc3ccccc3c12 |  |
| > 20 | > 20 | O=c1cc(-c2cccc(F)c2)oc2ccc3ccccc3c12 |  |
| > 20 | > 20 | O=c1cc(-c2ccccc2I)oc2ccc3ccccc3c12 |  |
| 7.33 | 19.4 | O=c1cc(-c2ccccc2I)oc2c1ccc1ccccc12 |  |
| > 20 | 8.9 | O=c1cc(-c2ccc(Br)cc2)oc2ccc3ccccc3c12 | inhibition [7]: inactive; Activity [3]: Dose-dependent effect; Activity [6]: Active; Activity [8]: 1.8 to 2.8 mg/dL |
| > 20 | > 20 | Cc1ccc(-c2cc(=O)c3c(ccc4ccccc43)o2)cc1 |  |
| > 20 | > 20 | O=c1cc(-c2cccc(Br)c2)oc2ccc3ccccc3c12 |  |
| > 20 | > 20 | COc1ccc(-c2cc(=O)c3c(ccc4ccccc43)o2)cc1 |  |
| > 20 | 17.1 | O=c1cc(-c2ccccc2Br)oc2ccc3ccccc3c12 |  |
| 0.35 | 8.93 | O=c1cc(-c2ccc(Br)cc2)oc2c1ccc1ccccc12 | inhibition [7]: inactive; Activity [3]: Dose-dependent effect; Activity [8]: 1.8 to 2.8 mg/dL |
